From PubChem BioAssay
SR-BI DiI inh: inhibitors of SR-BI mediated HDL lipid uptake, primary screen, ldlA[mSR-BI] cells, fluorescence, single point; inhibition, % at 12.5 µM; ldlA[mSR-BI] CHO cells, DiI-HDL uptake fluorescence, 3 h; actives 0.96% (n = 320,000);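 active = mean replicate inhibition of at least 70% and a set share of replicates each scoring 70 or more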;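 note: 0% = median of neutral control wells and 100% = median of positive control wells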
Target sequence (Q61009 whole entry, looked up): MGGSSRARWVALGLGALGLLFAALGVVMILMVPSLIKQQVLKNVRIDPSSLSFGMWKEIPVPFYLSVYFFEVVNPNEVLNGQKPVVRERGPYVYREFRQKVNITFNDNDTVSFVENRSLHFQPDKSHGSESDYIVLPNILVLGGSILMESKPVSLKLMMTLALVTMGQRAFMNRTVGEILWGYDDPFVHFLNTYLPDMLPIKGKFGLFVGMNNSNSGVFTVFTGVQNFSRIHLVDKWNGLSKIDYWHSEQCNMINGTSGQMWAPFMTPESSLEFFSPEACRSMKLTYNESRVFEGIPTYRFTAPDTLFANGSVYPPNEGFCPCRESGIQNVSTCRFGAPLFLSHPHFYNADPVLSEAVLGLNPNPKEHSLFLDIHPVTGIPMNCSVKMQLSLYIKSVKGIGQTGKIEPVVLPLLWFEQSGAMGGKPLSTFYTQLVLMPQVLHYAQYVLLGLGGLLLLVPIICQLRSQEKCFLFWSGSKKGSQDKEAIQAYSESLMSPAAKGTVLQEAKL
Lipid droplet: inhibitors of hepatocyte lipid droplet formation, primary screen, imaging, high-throughput imaging, BODIPY stain; actives 0.4% (n = 240,000); inhibition, % at 6.5 µM; AML12 mouse hepatocytes, oleate lipid droplets;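 active = lipid droplet intensity inhibited by at least 50%, with more than 500 cells counted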
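Material – mouse AML12 hepatocyte cell line, fixed after treatment · Compound dosing – one dose, 6.5 µM compound · Times – compound with oleate, overnight · Measured by – Image-based BODIPY and DAPI two-channel analysis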
Yeast superoxide: reduction of superoxide in aged yeast, primary screen, HTS; actives 0.18% (n = 330,000); S. cerevisiae aged cells, superoxide DHE fluorescence; hits give low values; superoxide response (% of plate mean), % at 10 µM;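 active = superoxide response under a set limit, about three screen SD below normal, cut at about 65% in these data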;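 note: yeast aged for seven days with compound at 30 °C before DHE staining; 100% = average MFI of all compound-treated wells on the plate with controls excluded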
SMARCA2 act: SMARCA2 (BRM) function activators, primary screen, cell-based, luminescence, high throughput; MG213 cells, MMTV-luciferase reporter, dexamethasone, overnight; activation, % at 9.1 µM; actives 1% (n = 370,000); in the data active = activation above about 7.8%;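 note: 0% = vehicle wells and 100% = reference activator wells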
AHR act: AHR activators, primary screen, cell-based, luminescence, luciferase reporter, human. Aryl hydrocarbon receptor (Homo sapiens), P35869. AHR-responsive luciferase reporter cells. activation, % at 5 µM. actives 2.5% (n = 320,000). AID 2796, 2010; in the data active = activation above about 47%;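 note: 0% = vehicle wells and 100% = reference agonist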
SR-BI uptake up: activators of SR-BI mediated DiI-HDL uptake, primary screen, ldlA[mSR-BI] CHO cells, DiI fluorescence; actives 0.096% (n = 320,000); AID 504775, 2011; 3 h; 100 = double the neutral-control signal; activation, % at 12.5 µM;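 active = mean replicate activation of at least 60% and every replicate at or above 60%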;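 note: 0% = median plate neutral-control signal and 100% = twice that signal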
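material = CHO ldlA[mSR-BI] cells | medium = Ham's F12 with 0.5% BSA, HEPES 25 mM, pH 7.4 | reagent = fluorescent DiI-HDL, 10 µg/mL final | compound dosing = single-point compound dose | incubation = 3 h, 37 °C | measured by = bottom-read fluorescence, 550/595 nm | measure = HDL uptake via cellular fluorescence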
An asterisk follows results filed as active; x = no result given. The list is not random: actives were taken first. Their share in the collection is about 4.3%.

SMILES	SR-BI DiI inh	Lipid droplet	Yeast superoxide	SMARCA2 act	AHR act	SR-BI uptake up
Cc1cc(C(=O)COC(=O)C2=NNC(=O)CC2)c(C)n1CCc1ccccc1	22	9	107	0	69*	-22
Nc1c(-c2ccc(Cl)cc2)cnn1-c1cccc(C(F)(F)F)c1	77*	x	104	-1	-4	-77
COc1cccc2sc3cc(NCc4ccc5c(c4)OCO5)ccc3c(=O)c12	22	x	131	3	76*	-22
O=C(C1CCCN1S(=O)(=O)c1cccc2ccccc12)N1CCN(c2ccccc2)CC1 (configuration not stated)	x	x	x	0	x	x
COc1ccccc1Nc1nc(-c2ccccc2O)nc2ccccc12	48	0	107	0	21	-48
COc1cccc(/C=N/NC(=O)c2cc3c(OC)cccc3[nH]2)c1OC	x	6	98	-4	54*	x
Nc1nnnn1/N=C/c1ccccc1OCc1ccc(Cl)cc1Cl	28	x	103	-2	73*	-28
COc1ccc(OC)c(/C=N/NC(=O)Cc2nc3ccccc3[nH]2)c1	-7	-6	92	-4	57*	7
O=C(O)c1cc([N+](=O)[O-])cc2ccccc12	-90	x	x	1	x	90*
COc1cc(-c2noc(C)c2/C=C/c2ccc(N)cc2)cc(OC)c1OC	36	x	95	3	71*	-36
Cc1cc(C)cc(N=Cc2[nH]c3ccc(Br)c(Cl)c3c2O)c1	18	-1	97	-2	12	-18
COc1cc(/C=C/C(=O)OCC(=O)N2CCN(S(=O)(=O)c3ccc(C)cc3C)CC2)ccc1OC(F)F	78*	x	x	-2	x	-78
NC(=O)c1ncn([C@@H]2O[C@H](C(=O)N[C@H](Cc3ccccc3)C(=O)N3CCN(CC(=O)Nc4ccccn4)CC3)[C@@H](O)[C@H]2O)n1	x	x	x	1	x	x
NC(=O)[C@@H]1CCCN1C(=O)[C@@H](Cc1ccccc1)NC(=O)[C@H]1O[C@@H](n2ccc(=O)[nH]c2=O)[C@H](O)[C@@H]1O	x	x	x	-2	x	x
O=C(c1cccs1)N1CC[C@H]2[C@H](CCCN2Cc2ccc(F)cc2)C1	x	x	x	1	x	x
Cc1ccc(NC(=O)c2nnn(CC(=O)Nc3ccccc3)c2N)cc1C	23	0	96	-1	48*	-23
Cc1cccc2c3nc4ccccc4nc3n(C)c12	-8	10	96	3	69*	8
CCC1(CC)NC(=O)N(CC(=O)OC(C)C(=O)Nc2cc([N+](=O)[O-])ccc2OC)C1=O (configuration not stated)	74*	-1	99	-1	0	-74
Fc1cccc(/C=N/NC(=S)Nc2ccccc2Cl)c1	52	23	115	6	76*	-52
CCc1nonc1NC(=O)c1oc2cc(Br)ccc2c1C	-12	-7	113	-2	9	12
COc1cc(C(=O)OCn2nnc3ccccc3c2=O)cc(OC)c1OC	4	8	104	2	0	-4
COC(=O)C1CN(Cc2ccc(OC)cc2)CCS(=O)(=O)N1Cc1ccc(C(F)(F)F)cc1 (configuration not stated)	x	x	x	-1	x	x
COC(=O)C1=C(C)N(Cc2cccc(C(F)(F)F)c2)C(=NCC2CC2)NC1c1ccccc1C(F)(F)F (configuration not stated)	x	x	x	1	x	x
COC(=O)c1c(C(=O)OC)c2ccncn2c1Cl	-21	2	107	1	74*	21
COc1cccc(CNC(=O)[C@H]2CCCN2C(=O)[C@H]2CCCN2C(=O)c2cccc(Cl)c2)c1	x	x	x	-1	x	x
SMILES	SR-BI DiI inh	Lipid droplet	Yeast superoxide	SMARCA2 act	AHR act	SR-BI uptake up
CCOC(=O)c1c(C)n(C)c2ccc(OC)c(NC(=O)CCN3CCSCC3)c12	4	-16	124	-4	65*	-4
CC(C)CNC(=O)OCc1cn(Cc2c(F)cccc2F)nn1	x	x	x	-2	x	x
COc1ccccc1-c1csc(C(NC(C)=O)c2ccc(F)c(F)c2)n1 (configuration not stated)	x	x	x	1	x	x
C=CCOC(=O)c1cn(CC)c2nc(C)ccc2c1=O	-12	9	105	1	-2	12
CC(=O)c1ccc(N=Nc2c(C)[nH]n(-c3ccccc3)c2=O)cc1	20	28	103	-1	54*	-20
COc1ccccc1Nc1ncccc1[N+](=O)[O-]	-13	0	106	3	53*	13
Cc1ccc(Cn2nnc3c2-c2ccccc2S(=O)(=O)N(C2CC2)C3)cc1	x	x	x	-3	x	x
C/C(=C/c1nc(N)n(Cc2ccccc2)c1Cc1ccccc1)Cn1[nH]c(=O)n(-c2ccccc2)c1=O	x	x	x	-3	x	x
COc1ccc(/C=N/OCC(=O)N=Nc2c(O)[nH]c3ccc(Br)cc23)cc1OC	1	3	109	1	78*	-1
CCc1ccc(CCNC(=O)OC2CC3CC2[C@H]2CCCCN2[C@H]3Cc2ccccc2)cc1 (some centres not stated)	x	x	x	-3	x	x
CCC(C(=O)Nc1ccccc1N1CCCC1)c1cccc(OC)c1 (configuration not stated)	x	x	x	-3	x	x
O=C(Cn1c(=S)[nH]c2ccccc2c1=O)NCCc1ccccc1	-17	-2	95	-2	79*	17
C[C@@H]1CN(C(=O)OC(C)(C)C)CCN1c1ccc(N2CCN(Cc3ccccc3)[C@@H](C)C2)c(C#N)c1	x	x	x	-7	x	x
CC(C)CN(C(=O)COC(=O)c1ccccc1NCc1ccco1)c1c(N)n(Cc2ccccc2)c(=O)[nH]c1=O	27	x	104	-1	2	-27
C/C(CC(=O)Nc1ccccn1)=N\NC(=O)c1ccccc1O	73*	-14	84	0	27	-73
S=C(NC1CCCC1)N1CCN(c2ccccn2)CC1	1	2	117	-3	57*	-1
CCOC(=O)C1=C(N)Oc2ccc3ccccc3c2C1c1cccc(O)c1 (configuration not stated)	12	-2	100	-1	50*	-12
Cc1ccc(-c2nc(C3CCCN(S(=O)(=O)c4ccccc4)C3)no2)cc1 (configuration not stated)	x	x	x	4	x	x
